{"data": "Published values pooled from the literature", "mode": "inhibitor", "rep methyltransferase": "Replicase polyprotein 1ab, methyltransferase (rep, Severe acute respiratory syndrome coronavirus 2, UniProt P0DTD1)", "rep main protease": "Replicase polyprotein 1ab, main protease (rep, Severe acute respiratory syndrome coronavirus 2, UniProt P0DTD1)", "rep papain-like protease": "Replicase polyprotein 1ab, papain-like protease (rep, Severe acute respiratory syndrome coronavirus 2, UniProt P0DTD1)", "note": "Protocols differ between the studies behind these lines. pIC50: −log10 of the molar value."}
{"Structure (SMILES)": "Clc1cccc(/C=C/c2nn3c(-c4ccco4)nnc3s2)c1", "target": "rep methyltransferase", "assay": "enzyme activity", "pIC50": 4.61}
{"Structure (SMILES)": "O=C(NC[C@@H]1c2ccccc2CCN1C(=O)/C=C/c1cn[nH]c1)c1cncc2ccc(F)cc12", "target": "rep main protease", "assay": "enzyme activity", "pIC50": 4.73}
{"Structure (SMILES)": "CC(C)c1nnc(NC(=O)c2cccc(N3C(=O)c4ccccc4C3=O)c2)s1", "target": "rep methyltransferase", "assay": "enzyme activity", "pIC50": 4.45}
{"Structure (SMILES)": "CCCCCCCCCCCCCCCCCC[S+](CCC)c1ccccc1C(=O)OCC (stereo not drawn)", "target": "rep main protease", "assay": "enzyme activity", "pIC50": "< 4.70"}
{"Structure (SMILES)": "CCCCCCCC/C=C\\CCCCCCCC(=O)NCCc1ccc(O)c(O)c1", "target": "rep methyltransferase", "assay": "enzyme activity", "pIC50": 4.27}
{"Structure (SMILES)": "O=C1C(Cl)=C(Cl)C(=O)C(Cl)=C1Cl", "target": "rep main protease", "assay": "enzyme activity", "pIC50": 6.74}
{"Structure (SMILES)": "Cc1coc2c1C(=O)C(=O)c1c-2ccc2c1CCCC2(C)C", "target": "rep papain-like protease", "assay": "enzyme activity, FRET", "setting": "pH 7.5", "pIC50": 4.82}
{"Structure (SMILES)": "O=C(O)C(O)Cc1ccc(O)c(O)c1 (stereo not drawn)", "target": "rep main protease", "assay": "enzyme activity", "pIC50": 5.24}
{"Structure (SMILES)": "C[C@H]1[C@H](OC(=O)CCC(=O)O)O[C@@H]2O[C@@]3(C)CC[C@H]4[C@H](C)CC[C@@H]1[C@@]24OO3", "target": "rep main protease", "assay": "enzyme activity in cells", "pIC50": 5.62}
{"Structure (SMILES)": "O=[N+]([O-])/C=C/c1ccc2c(c1)OCO2", "target": "rep main protease", "assay": "enzyme activity", "pIC50": 4.83}
{"Structure (SMILES)": "CC(=O)N1CCN(C(=S)c2ccc(Cl)cc2)CC1", "target": "rep methyltransferase", "assay": "enzyme activity", "pIC50": 3.74}
{"Structure (SMILES)": "O=C(/C=C/c1ccc2ccc(C(F)(F)F)cc2n1)c1ccncc1", "target": "rep main protease", "assay": "enzyme activity", "pIC50": 5.11}
{"Structure (SMILES)": "O=C1c2ccccc2NC(c2cc(Cl)ccc2O)N1N=Cc1cc(Cl)ccc1O (stereo not drawn)", "target": "rep main protease", "assay": "enzyme activity in cells", "pIC50": 5.00}
{"Structure (SMILES)": "Cc1ccc(-c2nc(N3CCOCC3)s[n+]2-c2ccccc2)cc1", "target": "rep main protease", "assay": "enzyme activity", "pIC50": 6.45}
{"Structure (SMILES)": "CN(C(=O)[C@H](Cc1ccccc1)NC(=O)OCc1ccccc1)N(C#N)CCC(N)=O", "target": "rep main protease", "assay": "enzyme activity", "pIC50": 5.63}
{"Structure (SMILES)": "CC(=O)N1CCN(C(=S)c2ccc(-c3cccc(Cl)c3)o2)CC1", "target": "rep methyltransferase", "assay": "enzyme activity", "pIC50": 3.97}
{"Structure (SMILES)": "O=C(CC1Sc2ncnn2C1=O)Nc1ccc(Br)cc1 (stereo not drawn)", "target": "rep main protease", "assay": "enzyme activity, fluorescence", "pIC50": "< 4.70"}
{"Structure (SMILES)": "CC1(C)CC(=O)c2c(oc3c(Cl)cc(NS(=O)(=O)c4ccc5ccccc5c4)cc23)C1", "target": "rep methyltransferase", "assay": "enzyme activity", "pIC50": 4.06}
{"Structure (SMILES)": "CC(C)c1nc(CN(C)C(=O)N[C@@H](CCN2CCOCC2)C(=O)N[C@H](CC[C@H](Cc2ccccc2)NC(=O)OCc2cncs2)Cc2ccccc2)cs1", "target": "rep main protease", "assay": "enzyme activity in cells", "pIC50": "< 4.70"}
{"Structure (SMILES)": "COc1cc(C[C@@H](C)[C@@H](C)Cc2ccc(O)c(OC)c2)ccc1O", "target": "rep papain-like protease", "assay": "enzyme activity, FRET", "pIC50": 5.37}
{"Structure (SMILES)": "CCOc1nc2cccc(C(=O)O)c2n1Cc1ccc(-c2ccccc2-c2nnn[nH]2)cc1", "target": "rep main protease", "assay": "enzyme activity in cells", "pIC50": "< 4.22"}
{"Structure (SMILES)": "Cc1cc(/C=C/c2ccc3cc(N(C)C)ccc3[n+]2C)c(C)n1-c1ccccc1", "target": "rep methyltransferase", "assay": "enzyme activity", "pIC50": 4.36}
{"Structure (SMILES)": "COC(=O)C1=C(C)NC(C)=C(C(=O)OCCN2CCN(C(c3ccccc3)c3ccccc3)CC2)C1c1cccc([N+](=O)[O-])c1 (stereo not drawn)", "target": "rep main protease", "assay": "enzyme activity in cells", "pIC50": "< 5.00"}
{"Structure (SMILES)": "CN1CCN(C(=O)c2ccc(-c3ccc4c(C=O)c(O)ccc4c3)s2)CC1", "target": "rep main protease", "assay": "enzyme activity", "pIC50": 5.89}
